Laboratory results from ChEMBL document CHEMBL1122506, “Cardiac-slowing amidines containing the 3-thioindone group. Potential antianginal agents” (1983).

Tests used:
Canis familiaris [1] = organism: Canis familiaris; test: Percent decrease from initial heart rate (percent delta HR50/HR0 x 100) in dogs; format: functional, Canis lupus familiaris
Method in brief: (§1)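 Triazine tachycardia in conscious dogs: carotid artery and jugular vein catheterized with heparinized saline; 18 h after surgery, triazine vasodilator U20388 12 mg/kg po; about 1 h later, dog in sling with arterial pressure and ECG monitored. Test agent infused iv at 0.8 (mg/kg)/min to 30 mg/kg total. D50 = dose giving 50% of maximal slowing in that animal; ΔHR50 = heart-rate change at D50; CS index = %ΔHR50/D50.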

Canis familiaris [2] = organism: Canis familiaris; test: Relative activity (fraction of the most active compound 24) was determined; format: functional, Canis lupus familiaris
Canis familiaris [3] = test: Dose required to achieve 50 % of maximal cardiac slowing in triazine tachycardia test in conscious dog; format: functional, Canis lupus familiaris; method in brief: as §1
Canis familiaris [4] = test: Change in heart rate at the above D50 dose in conscious dogs; format: functional, Canis lupus familiaris; method in brief: as §1
Canis familiaris [5] = test: Evaluated for the myocardial depression rating which is barely observable for the given compound in anesthetized, ganglion-blocked dog
Canis familiaris [6] = organism: Canis familiaris; test: Cardiac slowing index was measured for potency and efficacy; format: functional, Canis lupus familiaris; method in brief: as §1
Canis familiaris [7] = test: Myocardial depression rating in anesthetized, ganglion-blocked dog; Weak activity.
Canis familiaris [8] = test: Evaluated for the heart rate at dose 1.0 mg/kg in 4 animals by poldine tachycardia test; format: functional, Canis lupus familiaris
Method in brief: (§2)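 Poldine tachycardia: dogs prepared surgically as in the triazine method; poldine methyl sulfate 0.5 mg/kg iv, then 30 min later test agent in increasing doses (0.5/1.0/2.5 mg/kg) at 30-min intervals; read-out is the maximum percent decrease in heart rate at each dose.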

Canis familiaris [9] = test: Evaluated for the heart rate at dose 1.0 mg/kg in 4 animals by glucagon-induced tachycardia test; format: functional, Canis lupus familiaris
Canis familiaris [10] = test: Evaluated for the heart rate at dose 1.0 mg/kg in 4 animals by aminophylline-induced sinus tachycardia test; format: functional, Canis lupus familiaris
Canis familiaris [11] = test: Evaluated for the heart rate at dose 0.5 mg/kg in 4 animals by poldine tachycardia test; format: functional, Canis lupus familiaris; method in brief: as §2
Canis familiaris [12] = test: Evaluated for the heart rate at dose 5.0 mg/kg in 4 animals by aminophylline-induced sinus tachycardia test; format: functional, Canis lupus familiaris
Canis familiaris [13] = test: Evaluated for the heart rate at dose 2.5 mg/kg in 4 animals by glucagon-induced tachycardia test; format: functional, Canis lupus familiaris
Canis familiaris [14] = test: Evaluated for the heart rate at dose 5.0 mg/kg in 4 animals by glucagon-induced tachycardia test; format: functional, Canis lupus familiaris
Canis familiaris [15] = organism: Canis familiaris; test: Percent decrease from the initial evaluated heart rate (percent delta HR50/HR0 x 100); format: functional, Canis lupus familiaris; method in brief: as §1
Canis familiaris [16] = test: Evaluated for the heart rate at dose 2.5 mg/kg in 4 animals by poldine tachycardia test; format: functional, Canis lupus familiaris; method in brief: as §2
Canis familiaris [17] = test: Evaluated for the heart rate at dose 2.5 mg/kg in 4 animals by aminophylline-induced sinus tachycardia test; format: functional, Canis lupus familiaris
Canis familiaris [18] = test: Evaluated for the myocardial depression rating which is none for the given compound in anesthetized, ganglion-blocked dog
Canis familiaris [19] = test: Evaluated for the myocardial depression rating which is severe for the given compound in anesthetized, ganglion-blocked dog
Canis familiaris [20] = test: Myocardial depression in conscious dog; Moderate activity.; format: functional, Canis lupus familiaris, Myocardium
Canis familiaris [21] = organism: Canis familiaris; test: Cardiac slowing index of the compound; format: functional, Canis lupus familiaris; method in brief: as §1
Canis familiaris [22] = test: Myocardial depression in anesthetized, ganglion-blocked dog; Moderate activity.
Canis familiaris [23] = test: Evaluated for the heart rate at dose 2.5 mg/kg in 5 animals by glucagon-induced tachycardia test; format: functional, Canis lupus familiaris
Canis familiaris [24] = test: Evaluated for the heart rate at dose 1.0 mg/kg in 5 animals by glucagon-induced tachycardia test; format: functional, Canis lupus familiaris
Canis familiaris [25] = test: Evaluated for the heart rate at dose 5.0 mg/kg in 6 animals by aminophylline-induced sinus tachycardia test; format: functional, Canis lupus familiaris
Canis familiaris [26] = test: Evaluated for the heart rate at dose 1.0 mg/kg in 6 animals by aminophylline-induced sinus tachycardia test; format: functional, Canis lupus familiaris
Canis familiaris [27] = test: Evaluated for the heart rate at dose 2.5 mg/kg in 6 animals by aminophylline-induced sinus tachycardia test; format: functional, Canis lupus familiaris
Canis familiaris [28] = test: Evaluated for the heart rate at dose 1.0 mg/kg in 3 animals by aminophylline-induced sinus tachycardia test; format: functional, Canis lupus familiaris
Canis familiaris [29] = test: Evaluated for the heart rate at dose 2.5 mg/kg in 3 animals by aminophylline-induced sinus tachycardia test; format: functional, Canis lupus familiaris
Canis familiaris [30] = test: Evaluated for the heart rate at dose 5.0 mg/kg in 3 animals by aminophylline-induced sinus tachycardia test; format: functional, Canis lupus familiaris
Canis familiaris [31] = organism: Canis familiaris; test: Evaluated for the dose required to achieve 50 % of the maximal cardiac slowing in the triazine tachycardia test.; format: functional, Canis lupus familiaris; method in brief: as §1

Row | SMILES | Delta HR50 (Canis familiaris [1]) | Relative activity (Canis familiaris [2]) | D50 (Canis familiaris [3]) | Delta HR50 (Canis familiaris [4]) | CS index (Canis familiaris [6]) | Max decrease in heart rate (Canis familiaris [8]) | Max decrease in heart rate (Canis familiaris [9]) | Max decrease in heart rate (Canis familiaris [11]) | Max decrease in heart rate (Canis familiaris [13]) | Max decrease in heart rate (Canis familiaris [14]) | Max decrease in heart rate (Canis familiaris [16]) | other results
1 | CCCn1cc(SCC/N=C2\CCCN2C)c2ccccc21 | 27.4% | 0.5 | 1.7 mg/kg | -60 beats min-1 | 16.1 |  |  |  |  |  |  | MD (Canis familiaris [5]): 1
2 | Cc1[nH]c2ccccc2c1SCC/N=C1\CCCN1C |  | 0.14 | 4.5 mg/kg | -34 beats min-1 | 4.5 | 25% | 20% | 15% | 29% | 42% | 30% | MD (Canis familiaris [7]): 2.5; Max decrease in heart rate (Canis familiaris [10]): 12%; Max decrease in heart rate (Canis familiaris [12]): 34%; Delta HR50 (Canis familiaris [15]): 20.2%; Max decrease in heart rate (Canis familiaris [17]): 23%
3 | CCn1cc(CC/N=C2/CCCN2C)c2ccccc21 | 20.2% | 0.79 | 0.8 mg/kg | -48 beats min-1 | 25.2 |  |  |  |  |  |  | MD (Canis familiaris [18]): 0
4 | CCCc1[nH]c2ccccc2c1SCC/N=C1\CCCN1C | 29% | 0.11 | 7.9 mg/kg | -62 beats min-1 | 3.7 |  |  |  |  |  |  | MD (Canis familiaris [19]): 4
5 | CN1CCC/C1=N\CCSc1cn(C/C=C/c2ccccc2)c2ccccc12 | 23.5% | 0.12 | 6.1 mg/kg | -58 beats min-1 | 3.8 |  |  |  |  |  |  | MD (Canis familiaris [20]): 3
6 | CN1CCN=C1NCCCCSc1c[nH]c2ccccc12 | 10.5% | 0.03 | 12.6 mg/kg | -27 beats min-1 | 0.8 |  |  |  |  |  |  | MD (Canis familiaris [18]): 0
7 | CCCCCCCCn1cc(SCC/N=C2\CCCN2C)c2ccccc21 | 14.8% |  | 7.3 mg/kg | -32 beats min-1 |  |  |  |  |  |  |  | CS index (Canis familiaris [21]): 2; MD (Canis familiaris [22]): 2
8 | CCCc1[nH]c2ccccc2c1SCCNC1=NCCN1C | 13.2% | 0.2 | 2.1 mg/kg | -27 beats min-1 | 6.3 |  |  |  |  |  |  | MD (Canis familiaris [19]): 4
9 | CCn1cc(SCC/N=C2\CCCN2C)c2ccccc21 | 21.8% | 0.85 | 0.8 mg/kg | -39 beats min-1 | 27.2 | 34% |  | 18% |  |  | 47% | MD (Canis familiaris [7]): 2; Max decrease in heart rate (Canis familiaris [23]): 46%; Max decrease in heart rate (Canis familiaris [10]): 27%; Max decrease in heart rate (Canis familiaris [12]): 53%; Max decrease in heart rate (Canis familiaris [24]): 28%; Max decrease in heart rate (Canis familiaris [17]): 43%
10 | CN1CCCC1=NCCCCc1c[nH]c2ccccc12 | 19% | 0.11 | 6.1 mg/kg | -50 beats min-1 | 3.1 |  |  |  |  |  |  | MD (Canis familiaris [18]): 0
11 | CN1CCC/C1=N\CCSc1c[nH]c2ccccc12 | 20.4% | 0.26 | 2.5 mg/kg | -40 beats min-1 | 8.2 | 22% | 6% | 9% | 20% | 28% | 33% | Max decrease in heart rate (Canis familiaris [10]): 10%; Max decrease in heart rate (Canis familiaris [12]): 39%; MD (Canis familiaris [22]): 3; Max decrease in heart rate (Canis familiaris [17]): 22%
12 | CN1CCC/C1=N\CCC1CNc2ccccc21 (stereo not given) | 12.2% | 0.13 | 3.5 mg/kg | -27 beats min-1 | 3.5 |  |  |  |  |  |  | MD (Canis familiaris [5]): 1
13 | CN1CCC/C1=N\CCSc1cn(C)c2ccccc12 | 20.2% | 0.52 | 1.2 mg/kg | -30 beats min-1 | 16.8 | 33% | 13% | 24% | 34% | 53% | 47% | MD (Canis familiaris [7]): 2; Max decrease in heart rate (Canis familiaris [25]): 39%; Max decrease in heart rate (Canis familiaris [26]): 22%; Max decrease in heart rate (Canis familiaris [27]): 32%
14 | CC(C)COCC(CN(Cc1ccccc1)c1ccccc1)N1CCCC1 (stereo not given) [BEPRIDIL] | 14.8% | 0.23 | 2 mg/kg | -30 beats min-1 | 7.4 | 18% | 16% | 10% | 30% | 45% | 25% | Max decrease in heart rate (Canis familiaris [28]): 13%; Max decrease in heart rate (Canis familiaris [29]): 23%; MD (Canis familiaris [5]): 1; Max decrease in heart rate (Canis familiaris [30]): 39%
15 | COc1ccc(CC/N=C2/CCCN2C)cc1OC [MIXIDINE] | 19.6% | 0.18 | 3.3 mg/kg | -34 beats min-1 | 5.9 | 24% |  | 12% | 16% | 28% | 35% | Max decrease in heart rate (Canis familiaris [25]): 33%; MD (Canis familiaris [5]): 1; Max decrease in heart rate (Canis familiaris [26]): 6%; Max decrease in heart rate (Canis familiaris [27]): 25%
16 | CC(C)NCC(O)COc1cccc2ccccc12 (stereo not given) [PROPRANOLOL] | 28.5% | 0.13 |  | -66 beats min-1 | 4.2 | 32% | 3% | 21% | 9% |  | 38% | Max decrease in heart rate (Canis familiaris [10]): 24%; Max decrease in heart rate (Canis familiaris [12]): 37%; D50 (Canis familiaris [31]): 6.7 mg/kg; MD (Canis familiaris [22]): 3; Max decrease in heart rate (Canis familiaris [17]): 32%
